Bioassay records as filed in PubChem BioAssay.
Most compounds without a hit are left out; they make up all but 1.9% or so of the library.
RAD54 branch = inhibitors of human RAD54 branch migration | RAD54 Holliday junction branch migration, FAM/BHQ fluorescence | inhibition, % at 10.4 µM | 360,000 tested, 0.14% active | AID 602329;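 active means mean normalized replicate activity at least 40 and at least half of replicates scoring 40 or more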;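 further: 0% = median of neutral control wells and 100% = median of positive control wells; inhibitors cause a drop in the FAM fluorescence signal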
Target sequence (Q92698 whole entry, looked up): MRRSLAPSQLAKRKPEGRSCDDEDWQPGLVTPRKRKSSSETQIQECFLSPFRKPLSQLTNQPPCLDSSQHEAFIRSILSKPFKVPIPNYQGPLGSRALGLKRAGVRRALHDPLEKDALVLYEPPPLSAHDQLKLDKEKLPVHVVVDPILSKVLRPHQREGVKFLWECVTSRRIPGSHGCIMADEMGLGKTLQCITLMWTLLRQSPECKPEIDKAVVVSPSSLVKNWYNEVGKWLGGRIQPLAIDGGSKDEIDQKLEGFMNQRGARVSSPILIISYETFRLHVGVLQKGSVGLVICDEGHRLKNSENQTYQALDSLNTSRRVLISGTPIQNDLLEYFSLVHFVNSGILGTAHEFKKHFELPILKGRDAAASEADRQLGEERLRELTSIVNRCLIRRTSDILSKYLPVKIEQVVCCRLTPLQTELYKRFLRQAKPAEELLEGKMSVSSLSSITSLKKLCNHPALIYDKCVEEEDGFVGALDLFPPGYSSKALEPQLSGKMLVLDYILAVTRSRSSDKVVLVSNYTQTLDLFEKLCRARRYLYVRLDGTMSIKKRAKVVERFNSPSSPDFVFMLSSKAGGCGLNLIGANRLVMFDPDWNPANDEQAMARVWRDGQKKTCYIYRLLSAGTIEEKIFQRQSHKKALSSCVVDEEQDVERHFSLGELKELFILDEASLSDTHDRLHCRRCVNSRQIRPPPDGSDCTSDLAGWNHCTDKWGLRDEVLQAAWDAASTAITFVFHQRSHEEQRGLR
RAD52 anneal inh = RAD52 (human) annealing inhibition; inhibition, % at 18.7 µM; recombinant RAD52 DNA annealing, FRET fluorescence; 360,000 tested, 0.46% active;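 active means every replicate showing at least 50% inhibition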
PglD DTNB = PglD (C. jejuni) enzyme inhibition. purified PglD enzyme, DTNB colorimetric CoA detection. inhibition, % at 12.5 µM. 360,000 tested, 0.098% active; in the data active means inhibition above about 16%, passing the limit was not always enough
Cneo AK release = causes C. neoformans cell lysis. lysis activity, % at 15 µM. adenylate kinase release luminescence, 4 h; normalised: neutral wells 0, clomiphene wells 100. AID 651654. 360,000 tested, 0.2% active;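 active means mean lysis activity across replicates of at least 80%, whatever share of replicates individually reach that level; inactive means mean lysis activity below 80%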
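Signal: Adenylate kinase release luminescence | Assay system: Log-phase Cryptococcus neoformans yeast cells | Input: Cells at 5 × 10^6 per mL | Buffer or medium: Fresh YPD growth medium | Compound: Single dose | Schedule: Static 4 h at 37 °C with compound, 1 h detection | Controls: Clomiphene | Read-out: Luminescence rise reflecting yeast cell lysis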
rRNA inh HTS = selective bacterial rRNA inhibition in E. coli; E. coli WT GFP vs humanized-ribosome RFP mutants, fluorescence, 24 h; hits give low values; DMSO median 0, no signal -100; GFP signal change (wild-type ribosome), % (no concentration beside the values); 350,000 tested, 1.6% active;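 active means significant combined selectivity score with lowered wild-type GFP, culture density cut under 30%, mutant RFP and density less affected; inactive means any of these conditions unmet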
Active calls of the source: *.

Screening COc1ccc(C(=O)Nc2nc(N)n(-c3ccccc3)n2)cc1OC returned RAD54 branch 13, PglD DTNB 3 and Cneo AK release 2.
Screening COc1cccc(NC(=O)CSc2nc3c(sc4ccccc43)c(=O)n2CCCN2CCCC2)c1 returned RAD54 branch 1, RAD52 anneal inh 7, PglD DTNB 5, Cneo AK release 0 and rRNA inh HTS -1.
Screening C[C@@H]1COCc2cn(nn2)CC[C@H](Cc2ccccc2)C(=O)N1 returned rRNA inh HTS 3.
Screening Cc1ccc(S(=O)(=O)Nc2nc(C)c(C(=O)Nc3ccccc3)s2)cc1 returned RAD54 branch -5, RAD52 anneal inh -18, PglD DTNB 4, Cneo AK release 22 and rRNA inh HTS -13.
For C[C@H](CO)N1C[C@H](C)[C@H](CN(C)Cc2ccccc2)OCCCC[C@H](C)Oc2ccc(NS(=O)(=O)c3ccc(Cl)cc3)cc2C1=O the results were RAD54 branch -2, RAD52 anneal inh 52*, PglD DTNB -2, Cneo AK release 0 and rRNA inh HTS -12.
Screening CCOc1cc(/C=C(\C#N)C(=O)Nc2cccc(C(=O)O)c2)cc(Br)c1OC(=O)c1ccc(OC)cc1 returned RAD54 branch -6, RAD52 anneal inh -54, PglD DTNB 1, Cneo AK release 1 and rRNA inh HTS -33*.
For CCCCC(CC)C(=O)Oc1ccc(O)c(C(C)(C)C)c1 (stereo not given) the results were RAD54 branch 3, RAD52 anneal inh 12, PglD DTNB -2, Cneo AK release 42 and rRNA inh HTS -22*.
O=C(Nc1ccc(NC(=O)c2cccs2)c(Cl)c1)c1ccco1 was read as RAD52 anneal inh -15 and rRNA inh HTS -27*.
CC(C)CC#Cc1ccc2c(c1)O[C@@H](CN(C)S(=O)(=O)c1cccc(F)c1)[C@H](C)CN([C@H](C)CO)S2(=O)=O was read as RAD54 branch -6, RAD52 anneal inh 31, PglD DTNB 0, Cneo AK release 0 and rRNA inh HTS -2.
`CO[C@H]1CN(C)C(=O)c2ccc(NC(=O)C3CC3)cc2OC[C@@H](C)N(Cc2cc(F)ccc2F)C[C@H]1C` gave rRNA inh HTS -5.
`O=C(COC(=O)c1ccc(-c2ccc([N+](=O)[O-])cc2)o1)NC(=O)NC1CCCCC1` gave RAD54 branch -5, RAD52 anneal inh -17, PglD DTNB 1, Cneo AK release 3 and rRNA inh HTS -33*.
Screening CN(Cc1ccccc1)C1=CC(=[N+]2CCCC2)CC(C)(C)C1 returned RAD54 branch -10, RAD52 anneal inh -10, PglD DTNB 4, Cneo AK release -1 and rRNA inh HTS -33*.
For Cc1ccccc1OCC(O)Cn1c(NCc2ccco2)nc2c1c(=O)n(C)c(=O)n2C (stereo not given) the results were RAD54 branch 7, RAD52 anneal inh -10, PglD DTNB -15, Cneo AK release 0 and rRNA inh HTS -26*.
C[C@H](CO)N1C[C@H](C)[C@H](CN(C)C(=O)CN(C)C)Oc2cc(C#Cc3ccc(F)cc3)ccc2S1(=O)=O was read as RAD54 branch 13, RAD52 anneal inh 60*, PglD DTNB 5, Cneo AK release 3 and rRNA inh HTS 4.
CN1c2ccc(-c3ccccc3)cc2[C@@H]2[C@@H](CCN2C(=O)c2ccc3c(c2)OCO3)[C@@H]1CO was read as RAD54 branch 3, RAD52 anneal inh -1, PglD DTNB 2, Cneo AK release 4 and rRNA inh HTS -3.
COc1cc(OC)c(N(C)S(=O)(=O)c2cccc(C(=O)NC3=NCCS3)c2)cc1Cl was read as RAD54 branch 1, RAD52 anneal inh -3, PglD DTNB 1, Cneo AK release -1 and rRNA inh HTS -23*.
For COCC#Cc1ccc2c(c1)O[C@@H](CN(C)S(=O)(=O)c1cccc(F)c1)[C@H](C)CN([C@H](C)CO)S2(=O)=O the results were RAD54 branch -1, RAD52 anneal inh -41, PglD DTNB 8, Cneo AK release 0 and rRNA inh HTS -5.
Screening Cc1ccc2oc(C(=O)N(C)Cc3ccon3)c(C)c2c1 returned RAD54 branch 0, RAD52 anneal inh 3, PglD DTNB 0, Cneo AK release 2 and rRNA inh HTS 3.
For CS(=O)(=O)c1cccc(C(=O)Nc2cccc(-c3nc4ccccc4[nH]3)c2)c1 the results were RAD54 branch 1, RAD52 anneal inh 2, PglD DTNB -1, Cneo AK release -4 and rRNA inh HTS -19*.
`C[C@@H]1CN([C@@H](C)CO)C(=O)Cc2cc(NC(=O)C3CCCCC3)ccc2O[C@H]1CN(C)S(=O)(=O)c1cccs1` gave RAD54 branch 1, RAD52 anneal inh 5, PglD DTNB 4, Cneo AK release 2 and rRNA inh HTS -3.
CN1c2ccc(-c3cccc(C#N)c3)cc2[C@@H]2[C@@H](CCN2C(=O)NC2CCCC2)[C@@H]1CO was read as RAD52 anneal inh 10 and rRNA inh HTS -9.
CCOC(=O)c1ccc(CC(=O)c2oc3cc(O)ccc3c2C)o1 was read as RAD54 branch -4, RAD52 anneal inh -103, PglD DTNB 0, Cneo AK release -1 and rRNA inh HTS -22*.
Fc1ccc(-n2c(Cc3cccs3)n[nH]c2=S)cc1Cl was read as RAD54 branch -6, RAD52 anneal inh -20, PglD DTNB 3, Cneo AK release 3 and rRNA inh HTS -5.
Screening O=C(N/N=C/c1cc(Br)c(O)c(Br)c1O)c1cccnc1 returned RAD54 branch -11, RAD52 anneal inh -31, PglD DTNB 0, Cneo AK release 0 and rRNA inh HTS -20*.
`Cc1noc(C)c1NC(=O)Nc1cccc2c1O[C@H](CN(C)CC1CCCCC1)[C@H](C)CN([C@H](C)CO)C2=O` gave RAD54 branch -1, RAD52 anneal inh 16, PglD DTNB 18*, Cneo AK release 55 and rRNA inh HTS 0.
Screening C[C@H](CO)N1C[C@H](C)[C@@H](CN(C)Cc2ccccc2)Oc2ccc(NC(=O)Nc3ccc(C(F)(F)F)cc3)cc2CC1=O returned RAD54 branch -4, RAD52 anneal inh 54*, PglD DTNB 4, Cneo AK release 3 and rRNA inh HTS -7.
Screening CCOC(=O)c1c(N)sc(C(O)(C(F)(F)F)C(F)(F)F)c1-c1ccc(OC)cc1OC returned RAD54 branch -1, RAD52 anneal inh 0, PglD DTNB 5, Cneo AK release -3 and rRNA inh HTS -27*.
`COc1cc(CN2C[C@@H]3N[C@H](C2)C3c2ccc(-c3ccc(C#N)cc3)cc2)cc(OC)c1` (stereo not given in full) gave rRNA inh HTS -56.
Screening CC(=O)Nc1ccc(C(=O)CSc2nnc(-c3ccccc3F)n2CCc2ccccc2)cc1 returned RAD52 anneal inh -34 and rRNA inh HTS -35*.
